≈ marks a conversion by molar mass, not a printed value.
How the values were obtained:
Format in all cases: functional
Cryptococcus neoformans [1] = assay: Antifungal activity against cryptococcus neoformans
Outline: (§1)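 C. neoformans grown on YM agar 48 h at 35 °C, then 6 h in GYB broth at 35 °C with rotation. Final inoculum 2 × 10^4 cfu/mL. SAB broth microdilution with 2-fold serial dilutions (compound in ethanol or DMSO). Incubated 48 h at 35 °C; MIC read visually as the lowest concentration with no growth. Amphotericin B reference.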

Aspergillus fumigatus [2] = assay: Antifungal activity against aspergillus fumigatus
Outline: (§2)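 A. fumigatus grown on SAB agar 3–4 d at 35 °C; conidia used as inoculum at final 1 × 10^3 cfu/mL. Broth microdilution in SAB broth, 2-fold serial dilutions of compound dissolved in ethanol or DMSO. Incubated 48 h at 35 °C. MIC read by eye as the lowest concentration with no visible growth. Amphotericin B reference.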

Candida albicans [3] = assay: Antifungal activity against candida albicans
Outline: (§3)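 Candida grown 24 h at 35 °C on YM agar, then 6 h at 35 °C with rotation in GYB broth (2% glucose, 1% yeast extract). Final inoculum 2 × 10^3 cfu/mL. 96-well SAB broth microdilution, 2-fold series from ethanol or DMSO solutions. 24 h at 35 °C; MIC = lowest concentration without visible growth. Amphotericin B reference.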

Candida tropicalis = assay: Antifungal activity against candida tropicalis 1525; outline: as §3
Candida parapsilosis = assay: Antifungal activity against candida parapsilosis CP18; details: Lodderomyces parapsilosis; outline: as §3
Trichophyton rubrum = assay: Antifungal activity against Trichophyton rubrum ATCC 18762
Outline: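 T. rubrum grown on SAB agar 5–7 d at 25 °C; conidia as inoculum, final 1 × 10^4 cfu/mL. Compounds in ethanol or DMSO, 2-fold serial dilutions in SAB broth in 96-well plates. Incubated 7 d at 25 °C. MIC taken as the lowest concentration with no visible growth versus the growth-control wells. Amphotericin B was the reference.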

Pichia kudriavzevii = assay: Antifungal activity against candida krusei GK7831; outline: as §3
Candida albicans [4] = assay: Antifungal activity against candida albicans B-311; outline: as §3
Candida albicans [5] = assay: Antifungal activity against candida albicans A-26; outline: as §3
Aspergillus fumigatus [6] = assay: Antifungal activity against aspergillus fumigatus WM-1; outline: as §2
Cryptococcus neoformans [7] = assay: Antifungal activity against cryptococcus neoformans MI-106; outline: as §1

Compound	MIC (Cryptococcus neoformans [1]) [µg/mL]	MIC (Aspergillus fumigatus [2]) [µg/mL]	MIC (Candida albicans [3]) [µg/mL]	also measured
CO/N=C/C1=CC=C(/C=N/OC)SS1	1.6 (≈ 6.95 µM)	6.3 (≈ 27.4 µM)	0.8 (≈ 3.47 µM)	
COC(=O)/C=C/C1=CC=C(CO)SS1	6.3 (≈ 27.4 µM)	6.3 (≈ 27.4 µM)	6.3 (≈ 27.4 µM)	
O=C(OCC1=CC=C(COC(=O)c2cccnc2)SS1)c1cccnc1		2 (≈ 5.18 µM)	2 (≈ 5.18 µM)	
O=[N+]([O-])c1ccc(OCC2=CC=C(CO)SS2)nc1	0.1 (≈ 0.335 µM)	0.4 (≈ 1.34 µM)	0.2 (≈ 0.67 µM)	
CC1(C)OCC(COCC2=CC=C(COCC3COC(C)(C)O3)SS2)O1 (stereo unspecified)	> 100	> 100	> 100	
O=C(OCC1=CC=C(CO)SS1)C1CC1	1.6 (≈ 6.55 µM)	0.4 (≈ 1.64 µM)	3.1 (≈ 12.7 µM)	MIC (Candida tropicalis): 1.25 µg/mL (≈ 5.12 µM); MIC (Candida parapsilosis): 2.5 µg/mL (≈ 10.2 µM); MIC (Trichophyton rubrum): 0.31 µg/mL (≈ 1.27 µM); MIC (Pichia kudriavzevii): 1.25 µg/mL (≈ 5.12 µM)
O=c1ccc(=O)n(CC2=CC=C(CO)SS2)[nH]1	> 100	> 100	> 100	
COC(=O)c1ccc(OCC2=CC=C(CO)SS2)cc1	3.1 (≈ 9.99 µM)	12.5 (≈ 40.3 µM)	3.1 (≈ 9.99 µM)	
O=c1ccccn1CC1=CC=C(CO)SS1	12.5 (≈ 49.3 µM)	> 100	> 100	
C#Cc1cccc(OCC2=CC=C(CO)SS2)c1	1.6 (≈ 5.79 µM)	6.3 (≈ 22.8 µM)	1.6 (≈ 5.79 µM)	
CN(C)c1cccc(OCC2=CC=C(CO)SS2)c1	50 (≈ 169 µM)	100 (≈ 338 µM)	> 50	
N#CC1=CC=C(CO)SS1	0.8 (≈ 4.67 µM)	1.6 (≈ 9.34 µM)	0.8 (≈ 4.67 µM)	
O=C(OCC1=CC=C(COC(=O)c2ccccc2)SS1)c1ccccc1	> 100	> 100	> 100	
CCC(=O)OCC1=CC=C(COC(=O)CC)SS1	6.3 (≈ 21.8 µM)	3.1 (≈ 10.7 µM)	12.5 (≈ 43.3 µM)	
O=CC1=CC=C(C=O)SS1	1.6 (≈ 9.29 µM)	6.3 (≈ 36.6 µM)	1.6 (≈ 9.29 µM)	
OCC1=CC=C(COc2ccccn2)SS1	3.1 (≈ 12.2 µM)	3.1 (≈ 12.2 µM)	3.1 (≈ 12.2 µM)	
O=C(OCC1=CC=C(CO)SS1)c1ccncc1		1.6 (≈ 5.69 µM)	3.1 (≈ 11 µM)	
O=C(Nc1ccccc1O)OCC1=CC=C(CO)SS1	50 (≈ 161 µM)	50 (≈ 161 µM)	100 (≈ 321 µM)	
CC(=O)OCC1=CC=C(CO)SS1	0.2 (≈ 0.916 µM)	0.4 (≈ 1.83 µM)	3.1 (≈ 14.2 µM)	MIC (Candida tropicalis): 1.25 µg/mL (≈ 5.73 µM); MIC (Candida parapsilosis): 1.25 µg/mL (≈ 5.73 µM); MIC (Trichophyton rubrum): 0.31 µg/mL (≈ 1.42 µM); MIC (Pichia kudriavzevii): 1.25 µg/mL (≈ 5.73 µM)

Compound	MIC (Cryptococcus neoformans [1]) [µg/mL]	MIC (Aspergillus fumigatus [2]) [µg/mL]	MIC (Candida albicans [3]) [µg/mL]	also measured
CC(=O)OCC1=CC=C(COC(C)=O)SS1	0.63 (≈ 2.42 µM)	0.63 (≈ 2.42 µM)	1.25 (≈ 4.8 µM)	
CCOC(=O)/C=C/C1=CC=C(CO)SS1	6.3 (≈ 25.8 µM)	25 (≈ 102 µM)	12.5 (≈ 51.2 µM)	
OCC1=CC=C(COc2ccccc2)SS1	12.5 (≈ 49.5 µM)	25 (≈ 99.1 µM)	25 (≈ 99.1 µM)	
CC(C)C(=O)OCC1=CC=C(COC(=O)C(C)C)SS1	12.5 (≈ 39.5 µM)	6.3 (≈ 19.9 µM)	> 100	
OCC1=CC=C(COc2ccccc2C(F)(F)F)SS1	6.3 (≈ 19.7 µM)	50 (≈ 156 µM)	25 (≈ 78 µM)	
CO/N=C/C1=CC=C(CO)SS1	6.3 (≈ 31 µM)	6.3 (≈ 31 µM)	6.3 (≈ 31 µM)	
OCC1=CC=C(COCC(O)CO)SS1 (stereo unspecified)	> 100	> 100	> 100	
O=C(OCC1=CC=C(COC(=O)C2CCCC2)SS1)C1CCCC1		> 250	> 250	
OCC1=CC=C(COc2ccc(O)nn2)SS1	> 100	> 100	> 100	
OCC1=CC=C(COc2ccc(-n3ccnc3)cc2)SS1	100 (≈ 314 µM)	100 (≈ 314 µM)	12.5 (≈ 39.3 µM)	
OCC1=CC=C(COc2ccccc2F)SS1	1.6 (≈ 5.92 µM)	3.1 (≈ 11.5 µM)	3.1 (≈ 11.5 µM)	
O=C(NCC1=CC=C(CO)SS1)Nc1ccccc1O	> 100	> 100	> 100	
Cc1ccc(S(=O)(=O)NC(=O)OCC2=CC=C(CO)SS2)cc1	50 (≈ 134 µM)	100 (≈ 268 µM)	100 (≈ 268 µM)	
OCC1=CC=C(COc2cccnc2)SS1	1.6 (≈ 6.32 µM)	3.1 (≈ 12.2 µM)	3.1 (≈ 12.2 µM)	
[N-]=[N+]=NCC1=CC=C(CO)SS1	0.25 (≈ 1.24 µM)	0.25 (≈ 1.24 µM)	0.25 (≈ 1.24 µM)	
O/N=C/C1=CC=C(/C=N/O)SS1	0.8 (≈ 3.96 µM)	0.4 (≈ 1.98 µM)	0.1 (≈ 0.494 µM)	MIC (Candida tropicalis): 1.6 µg/mL (≈ 7.91 µM); MIC (Candida albicans [4]): 0.1 µg/mL (≈ 0.494 µM); MIC (Candida albicans [5]): 0.2 µg/mL (≈ 0.989 µM); MIC (Candida parapsilosis): 0.2 µg/mL (≈ 0.989 µM); MIC (Trichophyton rubrum): 0.05 µg/mL (≈ 0.247 µM); MIC (Aspergillus fumigatus [6]): 0.2 µg/mL (≈ 0.989 µM); MIC (Pichia kudriavzevii): 6.3 µg/mL (≈ 31.1 µM); MIC (Cryptococcus neoformans [7]): 1.6 µg/mL (≈ 7.91 µM)
O=C(OCC1=CC=C(CO)SS1)c1ccccc1	3.1 (≈ 11.1 µM)	3.1 (≈ 11.1 µM)	6.3 (≈ 22.5 µM)	
OCC1=CC=C(COc2cc(C(F)(F)F)ccc2Cl)SS1	1.6 (≈ 4.51 µM)	6.3 (≈ 17.8 µM)	1.6 (≈ 4.51 µM)	
CC(=O)NCC1=CC=C(CO)SS1	100 (≈ 460 µM)	> 100	> 100	

Compound	MIC (Cryptococcus neoformans [1]) [µg/mL]	MIC (Aspergillus fumigatus [2]) [µg/mL]	MIC (Candida albicans [3]) [µg/mL]	also measured
O=C(OCC1=CC=C(CO)SS1)C1CCCC1		3.1 (≈ 11.4 µM)	6.3 (≈ 23.1 µM)	
O=c1ccc([N+](=O)[O-])cn1CC1=CC=C(CO)SS1	100 (≈ 335 µM)	> 100	> 100	
COC(=O)c1ccccc1OCC1=CC=C(CO)SS1	6.3 (≈ 20.3 µM)	12.5 (≈ 40.3 µM)	6.3 (≈ 20.3 µM)	
OCC1=CC=C(COc2ccccc2O)SS1	25 (≈ 93.2 µM)	12.5 (≈ 46.6 µM)	6.3 (≈ 23.5 µM)	
OCC1=CC=C(/C=N/O)SS1	1.6 (≈ 8.45 µM)	1.6 (≈ 8.45 µM)	1.6 (≈ 8.45 µM)	MIC (Candida tropicalis): 6.3 µg/mL (≈ 33.3 µM); MIC (Candida albicans [4]): 1.6 µg/mL (≈ 8.45 µM); MIC (Candida albicans [5]): 1.6 µg/mL (≈ 8.45 µM); MIC (Candida parapsilosis): 3.1 µg/mL (≈ 16.4 µM); MIC (Trichophyton rubrum): 0.8 µg/mL (≈ 4.23 µM); MIC (Aspergillus fumigatus [6]): 1.6 µg/mL (≈ 8.45 µM); MIC (Pichia kudriavzevii): 6.3 µg/mL (≈ 33.3 µM); MIC (Cryptococcus neoformans [7]): 1.6 µg/mL (≈ 8.45 µM)
CC1(C)OCC(COCC2=CC=C(CO)SS2)O1 (stereo unspecified)	> 100	> 100	> 100	
COC(=O)c1cccc(OCC2=CC=C(CO)SS2)c1	6.3 (≈ 20.3 µM)	25 (≈ 80.5 µM)	3.1 (≈ 9.99 µM)	
CC1(C)OCC(COCC2=CC=C(COCC(O)CO)SS2)O1 (stereo unspecified)	> 100	> 100	> 100	
OCC1=CC=C(CO)SS1	31 (≈ 176 µM)	2 (≈ 11.3 µM)	16 (≈ 90.8 µM)	
N#C/C=C/C1=CC=C(CO)SS1	3.1 (≈ 15.7 µM)	6.3 (≈ 31.9 µM)	12.5 (≈ 63.4 µM)	
O=C(NCC1=CC=C(CO)SS1)c1ccccc1O	100 (≈ 339 µM)	> 100	> 100	
[N-]=[N+]=NCC1=CC=C(CCl)SS1	6.3 (≈ 28.7 µM)	50 (≈ 228 µM)	25 (≈ 114 µM)	
O=C(OCC1=CC=C(CO)SS1)c1ccccc1O	0.2 (≈ 0.675 µM)	0.2 (≈ 0.675 µM)	0.2 (≈ 0.675 µM)	
OCC1=CC=C(CSc2nnnn2-c2ccc(O)cc2)SS1	6.3 (≈ 17.9 µM)	12.5 (≈ 35.5 µM)	25 (≈ 70.9 µM)	
O=C(OCC1=CC=C(COC(=O)C2CC2)SS1)C1CC1	3.1 (≈ 9.92 µM)	1.6 (≈ 5.12 µM)	6.3 (≈ 20.2 µM)	
OCC1=CC=C(COc2cccc(O)c2)SS1	100 (≈ 373 µM)	> 100	50 (≈ 186 µM)	
O=C(OCC1=CC=C(COC(=O)c2ccccc2O)SS1)c1ccccc1O		> 250	> 250	
O=C(OCC1=CC=C(COC(=O)c2ccncc2)SS1)c1ccncc1		2 (≈ 5.18 µM)	2 (≈ 5.18 µM)	
